Biological target: Amyloid-beta precursor protein (Homo sapiens, UniProt P05067)
Assay: Inhibition constant for aggregates of amyloid beta compared to [125I]IMSB
Method in brief: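 Aβ(1-40) or Aβ(1-42) aggregated at 0.5 or 0.25 mg/mL respectively in pH 7.4 buffer (10 mM sodium phosphate, 1 mM EDTA), 37 °C, 36-42 h with shaking. Competition against ¹²⁵I radioligand with fibrils 10-50 nM (final), 10% EtOH, 1 mL. Incubation 3 h room temperature. Bound ligand collected by GF/B filtration, γ-counted. Ki by nonlinear regression. Mean ± SEM, three experiments in duplicate.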

Sequence of Amyloid-beta precursor protein (P05067 whole entry): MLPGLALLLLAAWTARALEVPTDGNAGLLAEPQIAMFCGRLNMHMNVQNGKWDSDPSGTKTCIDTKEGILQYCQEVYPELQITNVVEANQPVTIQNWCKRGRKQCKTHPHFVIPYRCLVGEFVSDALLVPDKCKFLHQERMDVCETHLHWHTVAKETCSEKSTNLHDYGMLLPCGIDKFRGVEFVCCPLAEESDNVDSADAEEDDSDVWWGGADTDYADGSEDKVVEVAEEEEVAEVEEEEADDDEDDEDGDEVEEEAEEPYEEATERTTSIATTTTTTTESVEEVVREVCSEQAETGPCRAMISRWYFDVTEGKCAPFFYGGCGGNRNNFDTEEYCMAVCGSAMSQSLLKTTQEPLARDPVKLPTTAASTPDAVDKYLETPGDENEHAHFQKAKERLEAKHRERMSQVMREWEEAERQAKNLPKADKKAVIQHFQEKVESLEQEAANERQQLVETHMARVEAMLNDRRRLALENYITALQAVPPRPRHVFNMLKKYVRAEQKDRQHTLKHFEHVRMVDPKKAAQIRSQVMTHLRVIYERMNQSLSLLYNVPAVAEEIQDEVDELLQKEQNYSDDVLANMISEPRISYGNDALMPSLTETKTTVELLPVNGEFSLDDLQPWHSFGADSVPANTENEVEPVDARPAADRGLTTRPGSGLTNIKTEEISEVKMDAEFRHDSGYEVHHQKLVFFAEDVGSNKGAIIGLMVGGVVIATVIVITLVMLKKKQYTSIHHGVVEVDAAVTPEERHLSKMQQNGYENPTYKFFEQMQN

Ki [nM] | SMILES
> 3000 | CN(C)c1ccc(-c2nc3ccc(Br)cc3s2)cc1
> 2400 | CN1CCN(c2ccc(-c3nc4ccc(Br)cc4s3)cc2)CC1

From ChEMBL document CHEMBL1134439, “Radioiodinated styrylbenzenes and thioflavins as probes for amyloid aggregates” (J Med Chem, 2001)
